Activity calls are given as the source filed them.
Tests used:
[1] = test system: Mus musculus; test: Anticonvulsant activity in ip dosed Kunming mouse assessed as protection against maximal electroshock-induced seizure; assay type: functional
[2] = test system: Mus musculus; test: Anticonvulsant activity in ip dosed Kunming mouse assessed as protection against subcutaneous pentylenetetrazole-induced seizure; assay type: functional
Procedure, shortened: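 Median effective dose in male Kunming mice, groups of 10, given a range of ip doses until at least three points fell between 10–90% seizure protection.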

[3] = test system: Mus musculus; test: Anticonvulsant activity in ip dosed Kunming mouse assessed as protection against maximal electroshock-induced seizure after 0.5 hrs; assay type: functional; conditions: read-out: MED
Procedure, shortened: (§1)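 Male Kunming mice (20 ± 2.0 g) received ip 30, 100 or 300 mg/kg as a suspension in 0.5% methylcellulose, one to four mice per dose. At 0.5 h and 4.0 h, a 60-Hz, 50-mA current was applied for 0.25 s via corneal electrodes. Protection meant no hindlimb tonic extension. The value is the minimal dose protecting half or more of the mice.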

[4] = test system: Mus musculus; test: Anticonvulsant activity in ip dosed Kunming mouse assessed as protection against maximal electroshock-induced seizure after 4 hrs; assay type: functional; conditions: read-out: MED; procedure, shortened: as §1
[5] = test system: Mus musculus; test: Anticonvulsant activity in ip dosed Kunming mouse assessed as protection against subcutaneous pentylenetetrazole-induced seizure after 0.5 hrs; assay type: functional; conditions: read-out: MED
Procedure, shortened: (§2)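 Male Kunming mice (20 ± 2.0 g) were given ip doses of 30, 100 or 300 mg/kg in 0.5% methylcellulose, one to four mice per dose. They were then challenged with subcutaneous pentylenetetrazole dissolved in 0.9% saline at 0.5 h and 4.0 h. Protection was the absence of even a threshold seizure (a single clonic spasm lasting at least 5 s). The value is the minimal dose active in half or more of the mice.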

[6] = test system: Mus musculus; test: Anticonvulsant activity in Kunming mouse assessed as protection against subcutaneous pentylenetetrazole-induced seizure at 300 mg/kg, ip after 4 hrs; assay type: functional, organism-based; set-up: dose 300 mg/kg; procedure, shortened: as §2
[7] = test system: Mus musculus; test: Neurotoxicity in Kunming mouse assessed as minimal motor impairment at 300 mg/kg, ip after 0.5 hrs by rotarod test; assay type: toxicity, organism-based; set-up: dose 300 mg/kg, route intraperitoneal; conditions: in vivo
Procedure, shortened: (§3)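 Rotorod screen in trained male Kunming mice dosed ip at 30, 100 or 300 mg/kg in 0.5% methylcellulose, read at 0.5 h and 4.0 h. Mice were placed on a knurled rod 1 in. in diameter turning at 6 rpm. Impairment was failure to stay on the rod for at least 1 min in each of four trials. The value is the minimal dose affecting half or more of the mice.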

[8] = test system: Mus musculus; test: Anticonvulsant activity in ip dosed Kunming mouse assessed as protection against subcutaneous pentylenetetrazole-induced seizure after 4 hrs; assay type: functional; conditions: read-out: MED; procedure, shortened: as §2
[9] = Neurotoxicity in ip dosed Kunming mouse assessed as minimal motor impairment after 0.5 hrs by rotarod test; assay type: toxicity, organism-based; conditions: in vivo
[10] = test system: Mus musculus; test: Neurotoxicity in Kunming mouse assessed as minimal motor impairment at 300 mg/kg, ip after 4 hrs by rotarod test; assay type: toxicity, organism-based; set-up: dose 300 mg/kg, route intraperitoneal; conditions: in vivo; procedure, shortened: as §3
[11] = test system: Mus musculus; test: Protective index, ratio of TD50 for ip dosed Kunming mouse to ED50 for ip dosed Kunming mouse by maximal electroshock seizure test; assay type: functional
[12] = test system: Mus musculus; test: Protective index, ratio of TD50 for ip dosed Kunming mouse to ED50 for ip dosed Kunming mouse by subcutaneous pentylenetetrazole induced seizure test; assay type: functional
[13] = test system: Mus musculus; test: Anticonvulsant activity in Kunming mouse assessed as protection against maximal electroshock-induced seizure at 300 mg/kg, ip after 0.5 hrs; assay type: functional, organism-based; set-up: dose 300 mg/kg; procedure, shortened: as §1
[14] = test system: Mus musculus; test: Anticonvulsant activity in Kunming mouse assessed as protection against subcutaneous pentylenetetrazole-induced seizure at 300 mg/kg, ip after 0.5 hrs; assay type: functional, organism-based; set-up: dose 300 mg/kg; procedure, shortened: as §2
[15] = test system: Mus musculus; test: Anticonvulsant activity in Kunming mouse assessed as protection against maximal electroshock-induced seizure at 300 mg/kg, ip after 4 hrs; assay type: functional, organism-based; set-up: dose 300 mg/kg; procedure, shortened: as §1

Structure (SMILES)	minimal effective dose [3] [mg/kg]	minimal effective dose [4] [mg/kg]	minimal effective dose [5] [mg/kg]	Activity [6]	Activity [7]	Activity [10]	Activity [14]	Activity [15]	also measured
CCC1(c2ccccc2)C(=O)NC(=O)NC1=O [PHENOBARBITAL]									ED50 [1]: 21.8 mg/kg; ED50 [2]: 13.2 mg/kg
O=C1NC2(CC2c2ccc3cccc(OCc4ccccc4)c3n2)C(=O)N1C1CCCCC1 (racemic)	300	300	300	inactive	Non-toxic				
CCC(CO)N1C(=O)NC2(CC2c2ccc3cccc(OCc4ccccc4)c3n2)C1=O (racemic)	30	30	100		Non-toxic	Non-toxic			minimal effective dose [8]: 300 mg/kg; TD50 at 0.5 h [9]: 365 mg/kg; ED50 [1]: 8.6 mg/kg; ED50 [2]: 212 mg/kg; Ratio TD50/ED50 [11]: 26.8; Ratio TD50/ED50 [12]: 1.7
O=C1NC2(CC2c2ccc3cccc(OCc4ccccc4)c3n2)C(=O)N1c1ccc(Br)cc1 (racemic)		300		inactive			inactive		Activity [13]: inactive; MTD at 0.5 h [9]: 100 mg/kg
O=C1NC2(CC2c2ccc3cccc(OCc4ccccc4)c3n2)C(=O)N1c1ccc(F)cc1 (racemic)	300			inactive	Non-toxic		inactive	inactive	
O=C1NC2(CC2c2ccc3cccc(OCc4ccccc4)c3n2)C(=O)N1c1ccccc1 (racemic)		300		inactive			inactive		Activity [13]: inactive; MTD at 0.5 h [9]: 300 mg/kg
O=C1NC2(CC2c2ccc3cccc(OCc4ccccc4)c3n2)C(=O)N1c1ccc([N+](=O)[O-])cc1 (racemic)		300	300	inactive	Non-toxic	Non-toxic			Activity [13]: inactive
O=C1NC(=O)C2(CC2c2ccc3cccc(OCc4ccccc4)c3n2)N1 (racemic)	300		300	inactive		Non-toxic		inactive	MTD at 0.5 h [9]: 300 mg/kg
O=C1NC2(CC2c2ccc3cccc(OCc4ccccc4)c3n2)C(=O)N1c1cc(Cl)cc(Cl)c1 (racemic)			300	inactive		Non-toxic		inactive	Activity [13]: inactive; MTD at 0.5 h [9]: 300 mg/kg
CCC1(C)CC(=O)NC1=O (stereo not drawn) [ETHOSUXIMIDE]			100		Non-toxic	Non-toxic		inactive	Activity [13]: inactive; minimal effective dose [8]: 300 mg/kg
CCCCN1C(=O)NC2(CC2c2ccc3cccc(OCc4ccccc4)c3n2)C1=O (racemic)	300				Non-toxic	Non-toxic	inactive	inactive	minimal effective dose [8]: 300 mg/kg
NC(=O)N1c2ccccc2C=Cc2ccccc21 [CARBAMAZEPINE]									ED50 [1]: 8.8 mg/kg; ED50 [2]: > 100 mg/kg
CN1C(=O)NC2(CC2c2ccc3cccc(OCc4ccccc4)c3n2)C1=O (racemic)	100				Non-toxic		inactive	inactive	minimal effective dose [8]: 300 mg/kg
O=C1NC2(CC2c2ccc3cccc(OCc4ccccc4)c3n2)C(=O)N1c1ccc(C(F)(F)F)cc1 (racemic)	300	300			Non-toxic		inactive		minimal effective dose [8]: 300 mg/kg
O=C1NC2(CC2c2ccc3cccc(OCc4ccccc4)c3n2)C(=O)N1Cc1ccccc1 (racemic)		300	300	inactive	Non-toxic				Activity [13]: inactive
O=C1NC2(CC2c2ccc3cccc(OCc4ccccc4)c3n2)C(=O)N1c1ccc(Cl)cc1 (racemic)	300			inactive			inactive	inactive	MTD at 0.5 h [9]: 100 mg/kg
CCCC(CCC)C(=O)[O-].[Na+] [VALPROATE SODIUM]									ED50 [2]: 149 mg/kg
O=C1NC(=O)C(c2ccccc2)(c2ccccc2)N1 [PHENYTOIN]	30	30		inactive			inactive		ED50 [2]: > 300 mg/kg
CC(C)N1C(=O)NC2(CC2c2ccc3cccc(OCc4ccccc4)c3n2)C1=O (racemic)	300	100	100	inactive	Non-toxic	Non-toxic			
Cc1ccc(N2C(=O)NC3(CC3c3ccc4cccc(OCc5ccccc5)c4n3)C2=O)cc1 (racemic)	100			inactive	Non-toxic		inactive	inactive	
COc1ccc(N2C(=O)NC3(CC3c3ccc4cccc(OCc5ccccc5)c4n3)C2=O)cc1 (racemic)	30	100	300	inactive	Non-toxic	Non-toxic			TD50 at 0.5 h [9]: 433 mg/kg; ED50 [1]: 19.5 mg/kg; ED50 [2]: 279 mg/kg; Ratio TD50/ED50 [11]: 22.2; Ratio TD50/ED50 [12]: 1.6

Source: ChEMBL document CHEMBL1932992, “Synthesis and anticonvulsant activity of 1-(8-(benzyloxy)quinolin-2-yl)-6-substituted-4,6-diazaspiro[2,4]heptane-5,7-diones” (Eur J Med Chem, 2012)
